According to PMC5503496 (Drug Design, Development and Therapy, 2017):
Entries after “also recorded” stand apart in the source; their conditions may differ.

Legend:
[1] = biological target: mushroom tyrosinase (Agaricus bisporus, UniProt C7FF04); assay: Kinetic analysis of the inhibition of tyrosinase; assay type: biochemical; conditions: Lineweaver-Burk plots, L-DOPA
[2] = test system: pigmentation of zebrafish; assay: In vivo depigmentation assay in zebrafish; parameters: species or system zebrafish (Danio rerio); conditions: zebrafish embryos, 50 µM, 9 to 72 hpf
Method in brief: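 Synchronized embryos from wild-type adults (kept at 28.5°C, 14 h light/10 h dark) were placed 2–3 per well in E3 medium (NaCl 5 mM, KCl 0.17 mM, CaCl2 0.33 mM, MgSO4 0.33 mM). […] Dechorionated embryos were anesthetized with MS-222, mounted in 1% methyl cellulose and photographed by stereomicroscope. Pigmentation was quantified by pixel measurement.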

[3] = test system: melanin contents in zebrafish embryos; assay: Determination of melanin contents in zebrafish; assay type: in vivo, zebrafish (Danio rerio); conditions: 50 µM, 72 hpf

Chain of mushroom tyrosinase (C7FF04 1-392 limits assumed): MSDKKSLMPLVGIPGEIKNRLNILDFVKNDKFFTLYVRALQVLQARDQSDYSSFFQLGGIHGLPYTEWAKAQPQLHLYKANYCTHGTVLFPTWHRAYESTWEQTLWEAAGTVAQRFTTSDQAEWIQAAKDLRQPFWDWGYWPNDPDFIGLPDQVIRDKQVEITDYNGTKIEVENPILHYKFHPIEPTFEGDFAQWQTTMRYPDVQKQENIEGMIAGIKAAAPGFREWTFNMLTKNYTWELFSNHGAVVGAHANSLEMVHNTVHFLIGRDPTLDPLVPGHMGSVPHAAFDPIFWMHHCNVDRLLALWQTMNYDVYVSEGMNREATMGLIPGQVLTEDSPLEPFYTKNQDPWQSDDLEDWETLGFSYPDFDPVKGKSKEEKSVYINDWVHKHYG

Row | Inhibition type [1] | Structure (SMILES) | pigmentation level (decreased to) [2] [%] | melanin contents [3]
1 | mixed-type inhibition | Cc1ccc(C(C)C)cc1NC(=O)COC(=O)/C=C/c1ccccc1 [6a, 2-[2-methyl-5-(propan-2-yl)anilino]-2-oxoethyl (2E)-3-phenylprop-2-enoate] | – | –
2 | mixed-type inhibition | Cc1ccc(C(C)C)cc1NC(=O)COC(=O)/C=C/c1ccccc1O [6b, 2-[2-methyl-5-(propan-2-yl)anilino]-2-oxoethyl (2E)-3-(2-hydroxyphenyl)prop-2-enoate] | – | –
3 | – | O=c1cc(CO)occ1O [Kojic acid] | 24.2 | only slightly reduced the melanin contents

Row | Structure (SMILES) | Inhibition type [1] | pigmentation level (decreased to) [2] [%] | melanin contents [3]
4 | Cc1ccc(C(C)C)cc1NC(=O)COC(=O)c1ccc(O)cc1O [4c, 2-[2-methyl-5-(propan-2-yl)anilino]-2-oxoethyl 2,4-dihydroxybenzoate] | non-competitive inhibition; also recorded: non-competitively | – | –
